Reference: ChEMBL document CHEMBL4431376, “CZ415, a Highly Selective mTOR Inhibitor Showing in Vivo Efficacy in a Collagen Induced Arthritis Model” (ACS Med Chem Lett, 2016)
≈ marks a conversion by molar mass, not a printed value.

How the values were obtained:
Cytochrome P450 1A = molecular target: T1, Cytochrome P450 1A (Homo sapiens, UniProt P04798+P05177); assay: Inhibition of CYP1A in human liver microsomes
T1 sequence (P04798 whole entry): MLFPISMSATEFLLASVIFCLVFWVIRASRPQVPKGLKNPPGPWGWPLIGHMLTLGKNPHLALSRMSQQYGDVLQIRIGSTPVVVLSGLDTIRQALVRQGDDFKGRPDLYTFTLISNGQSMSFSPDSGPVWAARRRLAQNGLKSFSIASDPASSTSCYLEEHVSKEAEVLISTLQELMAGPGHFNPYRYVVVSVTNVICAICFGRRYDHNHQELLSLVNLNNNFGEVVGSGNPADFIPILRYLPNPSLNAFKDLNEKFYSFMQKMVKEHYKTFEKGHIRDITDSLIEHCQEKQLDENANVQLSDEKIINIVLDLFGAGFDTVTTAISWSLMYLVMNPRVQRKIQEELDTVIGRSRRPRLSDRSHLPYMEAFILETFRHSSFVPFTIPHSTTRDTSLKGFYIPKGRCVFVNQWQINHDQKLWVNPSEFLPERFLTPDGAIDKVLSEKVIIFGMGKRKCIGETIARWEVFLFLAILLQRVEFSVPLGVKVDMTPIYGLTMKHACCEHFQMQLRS
T1 sequence (P05177 whole entry): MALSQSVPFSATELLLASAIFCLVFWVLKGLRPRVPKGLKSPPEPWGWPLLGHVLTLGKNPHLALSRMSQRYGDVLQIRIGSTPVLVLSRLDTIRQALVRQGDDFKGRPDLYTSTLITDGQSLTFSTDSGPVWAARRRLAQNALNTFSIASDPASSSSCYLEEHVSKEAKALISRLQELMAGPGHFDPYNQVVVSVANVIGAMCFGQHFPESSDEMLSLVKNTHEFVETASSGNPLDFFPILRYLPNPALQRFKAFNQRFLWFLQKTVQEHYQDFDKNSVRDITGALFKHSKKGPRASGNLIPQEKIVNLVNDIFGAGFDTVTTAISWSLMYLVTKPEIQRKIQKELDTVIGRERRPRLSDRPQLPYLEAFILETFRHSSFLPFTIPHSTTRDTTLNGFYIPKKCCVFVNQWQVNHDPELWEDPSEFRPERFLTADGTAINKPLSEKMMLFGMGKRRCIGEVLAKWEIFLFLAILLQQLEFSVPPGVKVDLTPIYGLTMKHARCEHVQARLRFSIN

Cytochrome P450 2C8 = molecular target: T2, Cytochrome P450 2C8 (Homo sapiens, UniProt P10632); assay: Inhibition of CYP2C8 in human liver microsomes; assay type: ADME
T2 sequence (P10632 whole entry): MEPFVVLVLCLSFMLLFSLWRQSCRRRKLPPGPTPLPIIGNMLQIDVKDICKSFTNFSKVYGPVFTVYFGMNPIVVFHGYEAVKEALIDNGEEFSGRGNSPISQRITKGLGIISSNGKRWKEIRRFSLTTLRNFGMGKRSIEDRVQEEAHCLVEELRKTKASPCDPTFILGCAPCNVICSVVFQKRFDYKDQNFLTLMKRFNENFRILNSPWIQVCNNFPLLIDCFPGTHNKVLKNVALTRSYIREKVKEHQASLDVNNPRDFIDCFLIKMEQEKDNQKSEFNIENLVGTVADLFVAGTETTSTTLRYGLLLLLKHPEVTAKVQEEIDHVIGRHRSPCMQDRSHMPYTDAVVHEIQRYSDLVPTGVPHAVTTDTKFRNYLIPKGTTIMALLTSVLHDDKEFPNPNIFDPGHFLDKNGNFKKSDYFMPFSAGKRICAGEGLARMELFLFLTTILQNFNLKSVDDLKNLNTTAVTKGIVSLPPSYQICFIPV

Cytochrome P450 2C9 = Cytochrome P450 2C9 (Homo sapiens, UniProt P11712); assay: Inhibition of CYP2C9 in human liver microsomes; assay type: ADME
Cytochrome P450 2C19 = Cytochrome P450 2C19 (Homo sapiens, UniProt P33261); assay: Inhibition of CYP2C19 in human liver microsomes; assay type: ADME
Cytochrome P450 2D6 = Cytochrome P450 2D6 (Homo sapiens, UniProt P10635); assay: Inhibition of CYP2D6 in human liver microsomes; assay type: ADME
Cytochrome P450 3A4 [1] = molecular target: T3, Cytochrome P450 3A4 (Homo sapiens, UniProt P08684); assay: Inhibition of CYP3A4 in human liver microsomes; assay type: ADME
Cytochrome P450 3A4 [2] = molecular target: T3, Cytochrome P450 3A4; assay: Induction of CYP3A4 in […] at 10 uM; assay type: ADME
Procedure, shortened: (§1)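 CYP3A4 induction tested at 10 μM. Time-dependent inhibition of CYP3A4 tested at up to 50 μM.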

Cytochrome P450 3A4 [3] = molecular target: T3, Cytochrome P450 3A4; assay: Time-dependent inhibition of CYP3A4 in human liver microsomes at 50 uM; assay type: ADME; procedure, shortened: as §1
[4] = molecular target: Voltage-gated inwardly rectifying potassium channel KCNH2 (Homo sapiens, UniProt Q12809); assay: Inhibition of human ERG expressed in HEK293 cells by whole cell patch clamp assay; assay type: cell-based
Procedure, shortened: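 hERG measured by whole-cell patch clamp in HEK293 cells, reported as IC50.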

[5] = Mutagenicity in Salmonella typhimurium by Ames test; assay type: toxicity; conditions: salmonella enterica subsp. enterica serovar typhimurium
Lymphoma cell line [6] = assay: Genotoxicity in mouse lymphoma cells in presence of rat liver S9 fraction; assay type: toxicity, cell-based
Lymphoma cell line [7] = assay: Genotoxicity in mouse lymphoma cells in absence of rat liver S9 fraction; assay type: toxicity, cell-based
[8] = Distribution coefficient, logD of compound at pH 7.4; assay type: physicochemical; conditions: octanol/water
Procedure, shortened: (§2)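 logD measured at pH 7.4. Kinetic solubility measured by CLND. Solubility also measured in FaSSIF and FeSSIF biorelevant media.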

[9] = Kinetic solubility of compound by chemiluminescent nitrogen detection method; assay type: physicochemical; conditions: read-out: Kinetic_solubility; procedure, shortened: as §2
[10] = Solubility of compound in fasted state simulated intestinal fluid; assay type: physicochemical; procedure, shortened: as §2
[11] = Solubility of compound in fed state simulated intestinal fluid; assay type: physicochemical; procedure, shortened: as §2
[12] = Apparent permeability from apical to basolateral side in human CaCo2 cells; assay type: ADME, cell-based; conditions: Caco-2
Procedure, shortened: (§3)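 Caco-2 monolayer permeability, measured as Papp in the apical-to-basolateral and basolateral-to-apical directions.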

[13] = Apparent permeability from basolateral to apical side in human CaCo2 cells; assay type: ADME, cell-based; conditions: Caco-2; procedure, shortened: as §3
[14] = Intrinsic clearance in pooled rat liver microsomes at 1 uM incubated up to 40 mins in presence of NADPH by LC-MS/MS analysis; assay type: ADME, Microsome
Procedure, shortened: (§4)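 Metabolic stability was assessed in liver microsomes (rat, dog, human) and hepatocytes (dog, human). Intrinsic clearance was calculated as μL/min/g liver.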

[15] = Intrinsic clearance in pooled dog liver microsomes at 1 uM incubated up to 40 mins in presence of NADPH by LC-MS/MS analysis; assay type: ADME, Canis lupus familiaris, Microsome; procedure, shortened: as §4
[16] = Intrinsic clearance in pooled human liver microsomes at 1 uM incubated up to 40 mins in presence of NADPH by LC-MS/MS analysis; assay type: ADME, Microsome; procedure, shortened: as §4
[17] = Intrinsic clearance in pooled cryopreserved dog hepatocytes at 1 uM incubated up to 90 mins by LC-MS/MS analysis; assay type: ADME, cell-based, Canis lupus familiaris, Hepatocyte; conditions: 1.5 h; procedure, shortened: as §4

T3 sequence (P08684 whole entry): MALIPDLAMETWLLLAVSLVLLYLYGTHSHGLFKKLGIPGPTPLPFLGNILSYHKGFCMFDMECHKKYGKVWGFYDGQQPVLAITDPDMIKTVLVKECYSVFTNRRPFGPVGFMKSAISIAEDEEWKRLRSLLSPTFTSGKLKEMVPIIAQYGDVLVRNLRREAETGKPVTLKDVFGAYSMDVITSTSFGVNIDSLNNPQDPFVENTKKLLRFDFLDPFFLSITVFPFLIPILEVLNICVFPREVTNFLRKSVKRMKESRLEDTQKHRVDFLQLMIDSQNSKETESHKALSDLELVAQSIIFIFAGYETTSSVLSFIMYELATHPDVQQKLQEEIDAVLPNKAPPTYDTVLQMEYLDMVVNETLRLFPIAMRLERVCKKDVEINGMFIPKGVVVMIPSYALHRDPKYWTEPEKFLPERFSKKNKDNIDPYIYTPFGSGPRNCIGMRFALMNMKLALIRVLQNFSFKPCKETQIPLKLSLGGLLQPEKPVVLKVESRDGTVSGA
Chain of Cytochrome P450 2C19 (P33261 whole entry): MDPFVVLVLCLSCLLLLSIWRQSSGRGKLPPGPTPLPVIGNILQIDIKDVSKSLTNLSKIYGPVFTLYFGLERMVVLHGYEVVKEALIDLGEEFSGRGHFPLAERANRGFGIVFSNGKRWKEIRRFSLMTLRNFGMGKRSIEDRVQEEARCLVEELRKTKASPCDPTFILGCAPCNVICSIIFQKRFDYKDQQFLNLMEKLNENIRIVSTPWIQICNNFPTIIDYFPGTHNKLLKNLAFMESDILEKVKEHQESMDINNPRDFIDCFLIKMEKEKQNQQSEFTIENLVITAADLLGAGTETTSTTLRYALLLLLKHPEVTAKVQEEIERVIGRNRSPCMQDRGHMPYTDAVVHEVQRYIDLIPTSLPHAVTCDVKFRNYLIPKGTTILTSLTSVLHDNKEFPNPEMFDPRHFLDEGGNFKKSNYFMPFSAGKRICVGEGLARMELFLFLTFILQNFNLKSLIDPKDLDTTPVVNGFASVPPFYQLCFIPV
Chain of Cytochrome P450 2D6 (P10635 whole entry): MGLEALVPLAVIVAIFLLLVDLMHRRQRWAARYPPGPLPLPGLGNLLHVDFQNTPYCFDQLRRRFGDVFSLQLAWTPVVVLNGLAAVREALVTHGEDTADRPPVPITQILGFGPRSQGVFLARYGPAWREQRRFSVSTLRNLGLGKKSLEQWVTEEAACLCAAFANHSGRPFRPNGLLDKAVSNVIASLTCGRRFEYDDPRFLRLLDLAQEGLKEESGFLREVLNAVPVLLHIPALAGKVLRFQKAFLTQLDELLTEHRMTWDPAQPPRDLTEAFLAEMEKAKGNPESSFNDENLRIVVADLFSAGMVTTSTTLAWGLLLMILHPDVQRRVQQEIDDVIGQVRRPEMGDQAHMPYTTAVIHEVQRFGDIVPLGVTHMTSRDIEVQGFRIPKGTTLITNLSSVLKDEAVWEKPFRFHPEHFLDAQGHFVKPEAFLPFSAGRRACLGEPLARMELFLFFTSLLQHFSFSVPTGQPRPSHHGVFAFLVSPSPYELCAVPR
Chain of Cytochrome P450 2C9 (P11712 whole entry): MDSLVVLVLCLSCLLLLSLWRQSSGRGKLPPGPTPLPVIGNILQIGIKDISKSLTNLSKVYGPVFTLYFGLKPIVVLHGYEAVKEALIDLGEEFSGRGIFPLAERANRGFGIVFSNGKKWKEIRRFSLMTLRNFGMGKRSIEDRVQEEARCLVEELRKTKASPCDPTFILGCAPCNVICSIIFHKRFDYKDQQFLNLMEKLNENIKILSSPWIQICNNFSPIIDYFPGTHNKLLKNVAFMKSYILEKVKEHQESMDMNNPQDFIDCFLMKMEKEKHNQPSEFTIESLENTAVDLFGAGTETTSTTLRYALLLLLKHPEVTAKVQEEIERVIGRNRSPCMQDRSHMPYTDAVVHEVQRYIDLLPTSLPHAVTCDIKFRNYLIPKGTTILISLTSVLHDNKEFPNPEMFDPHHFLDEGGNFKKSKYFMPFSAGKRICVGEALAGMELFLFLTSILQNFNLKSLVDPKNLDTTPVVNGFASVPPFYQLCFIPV
Chain of Voltage-gated inwardly rectifying potassium channel KCNH2 (Q12809 whole entry): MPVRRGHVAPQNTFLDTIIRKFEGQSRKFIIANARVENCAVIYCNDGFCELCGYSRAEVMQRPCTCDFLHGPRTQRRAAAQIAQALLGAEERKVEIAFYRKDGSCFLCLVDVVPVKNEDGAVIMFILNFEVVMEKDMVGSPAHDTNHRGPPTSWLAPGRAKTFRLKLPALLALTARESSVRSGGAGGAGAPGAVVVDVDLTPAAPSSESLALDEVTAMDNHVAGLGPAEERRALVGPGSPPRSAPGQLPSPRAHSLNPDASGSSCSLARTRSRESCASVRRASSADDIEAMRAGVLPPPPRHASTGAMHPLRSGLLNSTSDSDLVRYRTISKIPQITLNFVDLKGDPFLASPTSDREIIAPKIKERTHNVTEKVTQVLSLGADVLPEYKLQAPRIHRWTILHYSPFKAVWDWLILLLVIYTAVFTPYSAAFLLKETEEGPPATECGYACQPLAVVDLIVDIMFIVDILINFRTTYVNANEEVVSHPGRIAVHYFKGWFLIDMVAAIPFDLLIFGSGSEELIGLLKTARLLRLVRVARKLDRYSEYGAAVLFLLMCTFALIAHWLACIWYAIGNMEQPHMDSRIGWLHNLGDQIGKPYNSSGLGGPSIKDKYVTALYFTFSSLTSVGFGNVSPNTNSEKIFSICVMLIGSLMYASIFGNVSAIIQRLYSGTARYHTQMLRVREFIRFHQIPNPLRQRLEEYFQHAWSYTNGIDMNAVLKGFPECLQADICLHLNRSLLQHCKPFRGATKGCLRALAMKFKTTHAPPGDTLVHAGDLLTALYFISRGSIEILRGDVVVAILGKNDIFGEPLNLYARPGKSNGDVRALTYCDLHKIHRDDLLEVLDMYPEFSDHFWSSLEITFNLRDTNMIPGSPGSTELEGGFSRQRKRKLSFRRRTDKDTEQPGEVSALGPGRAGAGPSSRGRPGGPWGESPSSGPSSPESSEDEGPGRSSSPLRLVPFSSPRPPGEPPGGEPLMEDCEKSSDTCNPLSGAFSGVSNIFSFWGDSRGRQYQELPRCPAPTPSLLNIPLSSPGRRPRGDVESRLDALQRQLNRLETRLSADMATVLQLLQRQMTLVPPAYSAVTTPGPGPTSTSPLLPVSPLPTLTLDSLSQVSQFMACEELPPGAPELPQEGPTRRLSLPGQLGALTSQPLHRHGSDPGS

inhibition (INH) (Cytochrome P450 1A): Not Active | inhibition (INH) (Cytochrome P450 2C8): Not Active | inhibition (INH) (Cytochrome P450 2C9): Not Active | inhibition (INH) (Cytochrome P450 2C19): Not Active | inhibition (INH) (Cytochrome P450 2D6): Not Active | inhibition (INH) (Cytochrome P450 3A4 [1]): Not Active | Activity (Cytochrome P450 3A4 [2]): Not Active | TDI (Cytochrome P450 3A4 [3]): Not Active | logD [8]: 4.31 | solubility kinetic [9]: 150 µM (≈ 68.7 µg/mL) | solubility [10]: 11.1 µg/mL (≈ 24.2 µM) | solubility [11]: 60.1 µg/mL (≈ 131 µM) | Papp A→B [12]: 0.047 ×10⁻⁶ cm/s | Papp B→A [13]: 0.102 ×10⁻⁶ cm/s | CLH [14]: < 0.6 µL/min/g | CLH [15]: < 1.1 µL/min/g | CLH [16]: 1.5 µL/min/g | CLH [17]: < 0.8 µL/min/g
SMILES: CCNC(=O)Nc1ccc(-c2nc(N3CCOC[C@@H]3C)c3c(n2)C(C)(C)S(=O)(=O)C3)cc1
IC50 [4]: 48 µM | Activity [5]: Non-Toxic | Activity (Lymphoma cell line [6]): Non-Toxic | Activity (Lymphoma cell line [7]): Non-Toxic
